Test [1] deals with T1, Breast cancer type 1 susceptibility protein (Homo sapiens, UniProt P38398). The test can be described thus: Inhibition of BRCT domain of His-tagged BRCA1 after 1 min by competitive fluorescence polarization assay. Background: Fluorescence polarisation rises when a labelled molecule tumbles more slowly, as on binding a larger partner.
Target sequence in this assay (P38398 whole entry, the tested form may be a part): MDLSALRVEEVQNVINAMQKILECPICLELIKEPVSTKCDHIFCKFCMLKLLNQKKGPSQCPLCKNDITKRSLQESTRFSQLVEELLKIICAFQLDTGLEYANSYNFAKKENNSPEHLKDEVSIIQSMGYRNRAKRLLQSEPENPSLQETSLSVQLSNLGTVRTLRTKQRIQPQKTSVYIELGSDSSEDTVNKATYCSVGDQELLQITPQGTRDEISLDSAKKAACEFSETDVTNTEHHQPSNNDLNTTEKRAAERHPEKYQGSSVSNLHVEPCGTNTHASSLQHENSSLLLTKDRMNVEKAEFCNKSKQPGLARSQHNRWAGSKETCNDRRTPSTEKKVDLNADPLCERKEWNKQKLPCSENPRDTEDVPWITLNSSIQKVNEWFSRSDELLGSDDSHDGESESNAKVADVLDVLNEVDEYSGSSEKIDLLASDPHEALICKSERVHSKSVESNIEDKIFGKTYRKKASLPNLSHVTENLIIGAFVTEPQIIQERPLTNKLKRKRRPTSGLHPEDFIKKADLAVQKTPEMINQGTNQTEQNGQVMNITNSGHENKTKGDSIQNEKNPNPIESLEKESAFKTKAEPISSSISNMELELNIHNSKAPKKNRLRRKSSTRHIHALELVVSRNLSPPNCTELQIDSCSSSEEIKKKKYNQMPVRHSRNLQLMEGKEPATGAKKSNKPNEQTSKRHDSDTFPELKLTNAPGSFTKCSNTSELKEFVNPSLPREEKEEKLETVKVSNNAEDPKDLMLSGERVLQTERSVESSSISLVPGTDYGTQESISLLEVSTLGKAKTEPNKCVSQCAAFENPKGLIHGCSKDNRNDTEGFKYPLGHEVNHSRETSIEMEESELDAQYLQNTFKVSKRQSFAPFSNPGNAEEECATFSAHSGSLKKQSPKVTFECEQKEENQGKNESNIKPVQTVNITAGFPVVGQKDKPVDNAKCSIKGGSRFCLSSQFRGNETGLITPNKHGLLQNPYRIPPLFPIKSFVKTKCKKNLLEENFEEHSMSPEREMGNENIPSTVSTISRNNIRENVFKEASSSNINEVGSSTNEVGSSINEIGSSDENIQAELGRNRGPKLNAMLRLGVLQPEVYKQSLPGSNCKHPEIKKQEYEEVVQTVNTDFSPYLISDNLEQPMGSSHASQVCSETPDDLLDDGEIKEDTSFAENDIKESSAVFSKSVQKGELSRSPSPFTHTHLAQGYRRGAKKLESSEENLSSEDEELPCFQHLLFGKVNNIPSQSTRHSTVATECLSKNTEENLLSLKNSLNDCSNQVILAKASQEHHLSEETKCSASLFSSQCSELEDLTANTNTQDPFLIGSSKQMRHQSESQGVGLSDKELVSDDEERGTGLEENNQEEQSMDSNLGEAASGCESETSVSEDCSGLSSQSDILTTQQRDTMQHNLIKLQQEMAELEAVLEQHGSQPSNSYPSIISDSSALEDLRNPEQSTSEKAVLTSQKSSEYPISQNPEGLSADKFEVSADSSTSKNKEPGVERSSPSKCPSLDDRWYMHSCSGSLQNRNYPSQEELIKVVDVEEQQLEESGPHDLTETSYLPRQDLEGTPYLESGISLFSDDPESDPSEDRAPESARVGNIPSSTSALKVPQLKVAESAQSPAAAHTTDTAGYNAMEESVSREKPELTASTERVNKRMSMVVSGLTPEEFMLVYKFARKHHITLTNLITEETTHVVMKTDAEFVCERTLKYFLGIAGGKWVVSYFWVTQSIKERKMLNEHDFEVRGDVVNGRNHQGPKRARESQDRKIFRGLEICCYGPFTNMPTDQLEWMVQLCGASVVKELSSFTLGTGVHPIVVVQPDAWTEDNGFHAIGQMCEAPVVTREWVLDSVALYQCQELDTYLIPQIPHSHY
In test [2] the target is T1, Breast cancer type 1 susceptibility protein. The experiment in a line: Displacement of phospho-BACH1 protein from BRCT domain of BRCA1 at 0.5 to 5000 uM by PAGE analysis. The procedure, abridged: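 Phospho-BACH1 peptide immobilized on streptavidin–agarose beads was incubated with BRCT-BRCA1 together with the competing peptide mimics. Beads were then isolated and the bound protein resolved by polyacrylamide gel electrophoresis, followed by phosphor-screen exposure. Relative band intensities were quantified, and pulldown IC50 values were obtained by curve fitting.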
Target sequence in this assay (P38398 whole entry, looked up, the tested form may be a part): as the sequence (P38398 whole entry, the tested form may be a part) above

Activity calls are given as the source filed them. The rule behind the calls is not given here. Non-standard residues stand in square brackets, D forms with d. Residues, ends and D or L forms follow the SMILES beside them. *: point of attachment. Benzoyl(3-Ph) = O=C(c1cccc(-c2ccccc2)c1)*; 2Nal = N[C@@H](Cc1ccc2ccccc2c1)C(=O)O; d2Nal = N[C@H](Cc1ccc2ccccc2c1)C(=O)O; Pentanoyl(5-Ph) = O=C(CCCCc1ccccc1)*; Butanoyl(4-Ph) = O=C(CCCc1ccccc1)*; Hydrocinnamoyl = O=C(CCc1ccccc1)*; pS = N[C@@H](COP(=O)(O)O)C(=O)O; X1 = O=C(C/C=C/c1ccccc1)*

What is called Ki is the equilibrium dissociation constant of an inhibitor or competing ligand from its target. `CC(=O)N[C@@H](Cc1ccc2ccccc2c1)C(=O)N[C@@H](COP(=O)(O)O)C(=O)N1CCC[C@H]1C(=O)N[C@H](C(=O)N[C@@H](Cc1ccccc1)C(N)=O)[C@@H](C)O` (Ac-[2Nal][pS]PTF-NH2) came in with a Ki in test [1] of 1240 nM.

In turn, `CC(=O)N[C@@H](Cc1ccc2ccccc2c1)C(=O)N[C@@H](COP(=O)(O)O)C(=O)N1CCC[C@H]1C(=O)N[C@H](C(=O)N[C@@H](Cc1ccccc1)C(N)=O)C(C)C` (Ac-[2Nal][pS]PVF-NH2) yielded an inhibitory constant (Ki) in test [1] of 540 nM. Against the preceding molecule, the Ki is about 2.3-fold lower.

In test [1], `CC(=O)N[C@@H](Cc1ccc2ccccc2c1)C(=O)N[C@@H](COP(=O)(O)O)C(=O)N1CCC[C@H]1C(=O)N[C@H](C(=O)N[C@@H](Cc1ccccc1)C(=O)O)C(C)C` (Ac-[2Nal][pS]PVF-OH) registered a Ki of 130 nM. Compared with the last molecule, the Ki is about 4.2-fold lower.

For `CC(=O)N[C@H](Cc1ccc2ccccc2c1)C(=O)N[C@@H](COP(=O)(O)O)C(=O)N1CCC[C@H]1C(=O)N[C@H](C(=O)N[C@@H](Cc1ccccc1)C(N)=O)[C@@H](C)O` (Ac-[d2Nal][pS]PTF-NH2), the affinity in test [1], expressed as Ki, was 19400 nM.

With `CC(C)[C@H](NC(=O)[C@@H]1CCCN1C(=O)[C@H](COP(=O)(O)O)NC(=O)CCc1ccccc1)C(=O)N[C@@H](Cc1ccccc1)C(=O)O` (Hydrocinnamoyl-[pS]PVF-OH), in test [1], affinity was put at a Ki of 100 nM. This Ki lies about 190-fold lower than the previous one.

As for `CC(C)[C@H](NC(=O)[C@@H]1CCCN1C(=O)[C@H](COP(=O)(O)O)NC(=O)C/C=C/c1ccccc1)C(=O)N[C@@H](Cc1ccccc1)C(=O)O` (X1-[pS]PVF-OH), the Ki in test [1] turned out to be 40 nM. Also, the result in test [2] was Active.

In test [1], `CC(C)[C@H](NC(=O)[C@@H]1CCCN1C(=O)[C@H](COP(=O)(O)O)NC(=O)c1cccc(-c2ccccc2)c1)C(=O)N[C@@H](Cc1ccccc1)C(=O)O` ({Benzoyl(3-Ph)}-[pS]PVF-OH) came in with a Ki of 80 nM. For the same molecule, the result in test [2] was Active.

With `CC(C)[C@H](NC(=O)[C@@H]1CCCN1C(=O)[C@H](COP(=O)(O)O)NC(=O)CCCc1ccccc1)C(=O)N[C@@H](Cc1ccccc1)C(=O)O` ({Butanoyl(4-Ph)}-[pS]PVF-OH), in test [1], the affinity corresponds to a Ki of 500 nM.

`CC(C)[C@H](NC(=O)[C@@H]1CCCN1C(=O)[C@H](COP(=O)(O)O)NC(=O)CCCCc1ccccc1)C(=O)N[C@@H](Cc1ccccc1)C(=O)O` ({Pentanoyl(5-Ph)}-[pS]PVF-OH) showed a Ki in test [1] of 12000 nM.
